Assay [1] has as its system Escherichia coli. The experiment in a line: Potentiation of chloramphenicol-induced antibacterial activity Escherichia coli transformed with plasmid carrying MG1655 deltaBC/pXYM assessed as chloramphenicol MIC by p-iodonitrotetrazolium chloride colorimetric assay. Format: functional. The procedure, abridged: (§1)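 Checkerboard microdilution in Mueller-Hinton broth: two-fold dilutions of antibiotic crossed with dilutions of test compound above, at and below their MICs. Growth was read by INT colorimetric assay, with MIC as the lowest concentration showing no visible growth. FICs and FIC index were derived from these MICs. ΔBC/pABM and ΔBC/pXYM strains were grown with 100 μg/mL ampicillin and 1 mM IPTG.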

Assay [2] concerns Escherichia coli. The experiment in a line: Potentiation of ciprofloxacin-induced antibacterial activity Escherichia coli transformed with plasmid carrying MG1655 deltaBC/pXYM assessed as ciprofloxacin MIC by p-iodonitrotetrazolium chloride colorimetric assay. Format: functional. In short, it runs like this:
as §1

Assay [3] relates to Escherichia coli. The experiment in a line: Potentiation of erythromycin-induced antibacterial activity Escherichia coli transformed with plasmid carrying MG1655 deltaBC/pXYM assessed as erythromycin MIC by p-iodonitrotetrazolium chloride colorimetric assay. The format is functional. The procedure, abridged:
as §1

The test system of assay [4] is Escherichia coli. The experiment in a line: Potentiation of kanamycin-induced antibacterial activity Escherichia coli transformed with plasmid carrying MG1655 deltaBC/pABM assessed as kanamycin MIC by p-iodonitrotetrazolium chloride colorimetric assay. Format: functional. The procedure, abridged: as §1
For assay [5], the system named is Escherichia coli. Kind of assay: Potentiation of levofloxacin-induced antibacterial activity Escherichia coli AG102 overexpressing AcrAB-TolC assessed as levofloxacin MIC by p-iodonitrotetrazolium chloride colorimetric assay. Format: functional. In short, it runs like this:
as §1

For assay [6], the system named is Escherichia coli. The experiment in a line: Potentiation of levofloxacin-induced antibacterial activity Escherichia coli transformed with plasmid carrying MG1655 deltaBC/pABM assessed as levofloxacin MIC by p-iodonitrotetrazolium chloride colorimetric assay. The format is functional. The procedure, abridged:
as §1

Assay [7] has as its system Escherichia coli. The experiment in a line: Potentiation of oxacillin-induced antibacterial activity Escherichia coli transformed with plasmid carrying MG1655 deltaBC/pXYM assessed as oxacillin MIC by p-iodonitrotetrazolium chloride colorimetric assay. Format: functional. The procedure, abridged: as §1
In assay [8] the test system is Escherichia coli. Kind of assay: Potentiation of piperacillin-induced antibacterial activity Escherichia coli transformed with plasmid carrying MG1655 deltaBC/pXYM assessed as piperacillin MIC by p-iodonitrotetrazolium chloride colorimetric assay. The format is functional. In short, it runs like this: as §1
Assay [9] relates to Escherichia coli. Kind of assay: Potentiation of ciprofloxacin-induced antibacterial activity Escherichia coli transformed with plasmid carrying MG1655 deltaBC/pXYM by p-iodonitrotetrazolium chloride colorimetric assay. Format: functional.
In assay [10] the test system is Escherichia coli. Kind of assay: Potentiation of erythromycin-induced antibacterial activity Escherichia coli transformed with plasmid carrying MG1655 deltaBC/pXYM by p-iodonitrotetrazolium chloride colorimetric assay. The format is functional.
The test system of assay [11] is Escherichia coli. The experiment in a line: Potentiation of levofloxacin-induced antibacterial activity Escherichia coli AG102 overexpressing AcrAB-TolC MIC by p-iodonitrotetrazolium chloride colorimetric assay. The format is functional.
Assay [12] deals with Escherichia coli. The experiment in a line: Potentiation of oxacillin-induced antibacterial activity Escherichia coli transformed with plasmid carrying MG1655 deltaBC/pXYM by p-iodonitrotetrazolium chloride colorimetric assay. Format: functional.
Assay [13] has as its system Escherichia coli. The experiment in a line: Potentiation of piperacillin-induced antibacterial activity Escherichia coli transformed with plasmid carrying MG1655 deltaBC/pABM by p-iodonitrotetrazolium chloride colorimetric assay. Format: functional, organism-based. The procedure, abridged:
as §1

Assay [14] concerns Escherichia coli K-12. Kind of assay: Inhibition of AcrAB-TolC pump in Escherichia coli K-12 AG100 assessed as […] at 16 ug/ml after 60 mins by accumulation assay. The procedure, abridged:
(§2)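 AG100 (wild-type K-12) or AG100A (ΔacrAB) grown in Luria broth at 37 °C and 200 rpm to OD600 1.0, PBS-washed, diluted to OD600 0.3. Cells given 2.5 μM H33342 with 22 mM glucose at 37 °C for ~30 min until stable, then compound (0.06–64 μg/mL) added. Fluorescence (Ex 350/Em 460) read for 60 min, background subtracted. Final 4 time points averaged; one-way ANOVA/Dunnett vs Hoechst-only; n = 8.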

For assay [15], the system named is Escherichia coli K-12. Kind of assay: Inhibition of AcrAB-TolC pump in Escherichia coli K-12 AG100 assessed as inhibition of H33342 accumulation at 1 ug/ml after 60 mins by accumulation assay. The procedure, abridged:
as §2

Assay [16] has as its system Escherichia coli K-12. The experiment in a line: Inhibition of AcrAB-TolC pump in Escherichia coli K-12 AG100 assessed as […] at 0.06 ug/ml after 60 mins by accumulation assay. The procedure, abridged:
as §2

Assay [17] concerns Escherichia coli. The experiment in a line: Effect on intracellular H33342 accumulation in Escherichia coli AG100A delta acrAB mutant at 64 ug/ml after 60 mins by accumulation assay. Format: functional. In short, it runs like this:
(§3)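 Cells grown in Luria broth at 37 °C, 200 rpm to OD600 1.0, then washed twice in PBS and diluted in glucose-free PBS to OD600 0.3. H33342 was used at 2.5 μM with 22 mM glucose at 37 °C and allowed to accumulate for ~30 min. Compound was then added and fluorescence (Ex 350/Em 460 nm) followed for 60 min. Values are the mean RFU of the final 4 min, after media-plus-compound background was subtracted. Run in duplicate, n = 8.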

Assay [18] deals with Escherichia coli. The experiment in a line: Effect on intracellular H33342 accumulation in Escherichia coli AG100A delta acrAB mutant at 1 ug/ml after 60 mins by accumulation assay. The format is functional. The procedure, abridged: as §3
The subject of assay [19] is Escherichia coli. Kind of assay: Effect on intracellular H33342 accumulation in Escherichia coli AG100A delta acrAB mutant at 0.06 ug/ml after 60 mins by accumulation assay. The format is functional. In short, it runs like this:
as §3

For assay [20], the system named is Escherichia coli K-12. The experiment in a line: Inhibition of AcrAB-TolC pump in Escherichia coli K-12 AG100 assessed as increase in intracellular H33342 fluorescence at 0.25 ug/ml after 60 mins by efflux inhibition assay. Format: cell-based.
Assay [21] concerns Escherichia coli K-12. The experiment in a line: Inhibition of AcrAB-TolC pump in Escherichia coli K-12 AG100 assessed as increase in intracellular H33342 fluorescence at 0.06 ug/ml after 60 mins by efflux inhibition assay. Format: cell-based. The procedure, abridged:
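AG100 (wild-type K-12) or AG100A (ΔacrAB) cells were grown in Luria broth at 37 °C and 200 rpm to OD600 1.0, PBS-washed and diluted to OD600 0.3. Cells took up 2.5 μM Hoechst 33342 with 22 mM glucose at 37 °C for about 30 min, then compound (0.06–64 μg/mL) or PAβN (15.6 μg/mL) was added. Fluorescence (Ex 350/Em 460 nm) was followed for 60 min and corrected for background. The last four time points were compared to dye-only control by ANOVA with Dunnett's test, run in duplicate.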

Assay [22] has as its system Escherichia coli. Kind of assay: Antibacterial activity against Escherichia coli AG102 overexpressing AcrAB-TolC by p-iodonitrotetrazolium chloride colorimetric assay. The format is functional. In short, it runs like this:
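Two-fold broth microdilution in Mueller-Hinton broth, read by p-iodonitrotetrazolium chloride colorimetric assay. MIC is the lowest concentration giving no visible growth. MG1655 ΔacrB ΔtolC strains carrying pABM or pXYM were always cultured with 100 μg/mL ampicillin and 1 mM IPTG. Medium, inoculum and 1% DMSO (final) served as negative control.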

Assay [23] deals with Escherichia coli K-12. Kind of assay: Inhibition of AcrAB-TolC pump in Escherichia coli K-12 AG100 assessed as increase in H33342 accumulation at 64 ug/ml after 60 mins by accumulation assay.

≈ marks a conversion by molar mass, not a printed value. Calls of active or inactive are those of the source. No cut-off for these calls is given here.

In general, MIC refers to the least concentration at which growth counts as inhibited.

`O=C1NC(=O)C(Br)=C1Br`: the MIC is 64 µg/mL in [1]; 32 µg/mL in [2]; 32 µg/mL in [3]; 128 µg/mL in assay [4]; 128 µg/mL in assay [5]; 64 µg/mL in assay [6]. The MIC came out at 64 µg/mL in assay [7], 256 µg/mL in assay [8] and 256 µg/mL (≈ 1000 µM) in assay [22]. Further, the “fractional inhibitory concentration index (FICI)” value was determined as 0.19 in [9], 0.31 in assay [10], 0.36 in assay [11] and 0.27 in assay [12]. Also, the “fractional inhibitory concentration index (FICI)” value in assay [13] is “inactive”. Also, the RFU was 1170 in assay [14]; 1010 in assay [15]; 758 in assay [16]; 1090 in [17]; 1070 in [18]; 1020 in assay [19]. In addition, the RFU in assay [20] was -351; in [21] it was -422; in assay [23], 1200.
